Bioassay records from PubChem.
b-catenin transl – modulators of beta-catenin nuclear translocation; HeLa beta-catenin nuclear translocation, immunofluorescence imaging; nuclear translocation activity, % at 5 µM; hit rate 0.3% among 190,000;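 active = nuclear translocation activity above 50% at 5 µM, with a well cell count of 50 or more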;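 note: per-cell ratio of nuclear to cytoplasmic median beta-catenin stain intensity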
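Test system: human HeLa cells, native beta-catenin. Compound dosing: 5 µM primary single dose, 0.1% DMSO, 0.02–20 µM confirmation series. Incubation: compound exposure 24 h at 37°C. Detection: beta-catenin immunostaining with DAPI counterstain, 20x imaging, 6 fields/well. Read-out basis: Nuclear/cytoplasmic beta-catenin signal ratio, % activation.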
BaF3 parental – counter-screen for JAK2V617F inhibitors: parental Ba/F3 viability inhibitors | hit rate 1.1% among 220,000 | CellTiter-Glo ATP luminescence | inhibition, % at 5.6 µM;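 active = inhibition above a per-campaign cutoff, the mean inhibition of all tested compounds plus 3 SD, cut at about 27% in these data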
APP transl inh – APP translation inhibition | SH-SY5Y APP 5'UTR-luciferase reporter, luminescence | inhibition, % at 2 µM | hit rate 0.82% among 190,000;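 active = inhibition above a set limit, derived from the sample mean plus 3 SD, cut at about 45% in these data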
MT stabilize HCS – stabilizes microtubules in HeLa cells; HeLa tubulin immunostaining HCS, 24 h; share of cells brighter than vehicle mean+2SD; % tubulin-high responders, % at 10 µM; hit rate 0.83% among 200,000;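 active = plate Z-score above 3 for both tubulin-high and condensed-nucleus cell shares, with cell loss under 80%, at 10 µM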;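 note: anti alpha tubulin signal scored within the nucleus-defined area of each cell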
L major viab – reduces viability of Leishmania major promastigotes | resazurin fluorescence viability | inhibition, % at 10 µM | hit rate 9% among 200,000; in the data active = inhibition above about 50%;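 note: promastigotes grown with compound for 44 hours at 28 °C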
Ba/F3 V617F tox – reduce viability of Ba/F3 cells dependent on JAK2V617F; inhibition, % at 5.6 µM; Ba/F3 EpoR-JAK2V617F viability, ATP luminescence; hit rate 1.1% among 220,000; AID 1446;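 active = inhibition above the campaign mean plus 3 SD over all tested compounds, cut at about 24% in these data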;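 note: cytokine-independent growth of Ba/F3 cells driven by EpoR plus mutant JAK2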
Numbers stand for hits; n = inactive; x = no result shown. Compounds with a hit are over-represented: about 9.6% of the library has one in this group of screens.

SMILES | b-catenin transl | BaF3 parental | APP transl inh | MT stabilize HCS | L major viab | Ba/F3 V617F tox
CC(=O)N(C)c1ccc(NC(=O)/C=C/c2ccccc2Cl)cc1 | n | n | n | n | 60 | n
CSc1nc(C)cc(OCC(=O)N/N=C/c2ccccc2O)n1 | 94 | n | n | 17 | n | n
CCc1nnc(NC(=O)c2ccc(S(=O)(=O)N(CC)Cc3ccccc3)cc2)o1 | n | n | n | n | 98.5 | n
O=C(N/N=C\c1ccc(-c2ccc([N+](=O)[O-])cc2)o1)c1ccc2c(c1)OCO2 | n | n | n | n | n | n
CCc1nnc(NC(=O)[C@@H](NC(=O)c2cccc(S(=O)(=O)N3CCOCC3)c2)C(C)C)s1 | n | n | n | n | n | n
Cc1cc(/C=C(\C#N)C(=O)Nc2ccc(Cl)cc2)c(C)n1-c1ccc(N2CCOCC2)c([N+](=O)[O-])c1 | n | n | n | n | 100.1 | n
COc1ccc(/C=C/CN2CCCC(CO)(Cc3cccc(Cl)c3)C2)cc1 (stereo not drawn) | n | n | n | n | 97 | n
CCC(C)c1ccccc1NC(=O)COC(=O)c1ccc(C)c(NC(=O)c2ccco2)c1 (stereo not drawn) | n | n | n | n | n | n
COc1ccccc1N(C)S(=O)(=O)c1ccc(C(=O)OCC(=O)NCc2ccco2)cc1 | n | n | n | n | n | n
CCCCN1C(=O)/C(=C2\SC(N3CCCCC3)=NC2=O)c2ccccc21 | n | n | n | n | 51 | n
C=CCOC(=O)c1cn(CC)c2nc(C)ccc2c1=O | n | n | n | n | n | n
CCc1nc(C)cn1S(=O)(=O)c1ccc([N+](=O)[O-])cc1 | n | n | n | n | 100 | n
CC(=O)Nc1ccc(Nc2cc(C)nc3c(-c4ccccc4)cnn23)cc1 | n | n | n | n | 89 | n
Cc1ccc(NS(=O)(=O)c2ccc(NC(=O)c3cccc(NC(=O)C(C)C)c3)cc2)cc1 | n | n | n | n | 56 | n
C=CCn1c(C)csc1=Nc1ccc(C(=O)O)cc1 | n | n | n | n | n | n
CCCn1c(/C=N/Nc2nc3ccccc3[nH]2)nc2ccccc21 | n | n | 74 | n | 100 | n
Cc1ccc(NC(=O)N2CCN(Cc3ccc4c(c3)OCO4)CC2)cc1 | x | n | n | n | n | n
CCOC(=O)Cn1c(CN2CCN(C(c3ccccc3)c3ccccc3)CC2)nc2c1c(=O)n(C)c(=O)n2C | n | n | n | n | 53 | n
CCOC(=O)c1cn2nc(Oc3ccc(C#N)cc3)ccc2n1 | n | n | x | x | x | n
CCOC(=O)c1n[nH]n(-c2cc(Cl)cc(Cl)c2)c1=O | n | n | x | x | x | n
CN(CCc1ccccn1)Cc1ccc(Cl)cc1 | n | n | n | n | n | n
CCOC(=O)/C=C/C(=O)OCC(=O)NCc1ccccc1 | n | n | n | n | 54.8 | n
COc1ccc(NC(=S)N2CCCC(c3nc4ccc(C)cc4[nH]3)C2)cc1 (stereo not drawn) | n | n | n | n | 94 | n
NC(=S)NNc1ccc(Cl)c(Cl)c1 | n | n | x | x | x | n
COc1ccc(-c2onc(C)c2-c2cscn2)c(O)c1 | n | n | n | n | n | n
SMILES | b-catenin transl | BaF3 parental | APP transl inh | MT stabilize HCS | L major viab | Ba/F3 V617F tox
COc1ccc(CNCC(O)COCc2cccs2)cc1 (stereo not drawn) | n | n | n | n | 88.2 | n
COC(=O)[C@H](CC(C)C)NC(=O)Nc1ccccc1F | n | n | x | x | x | n
CCc1ccc(-c2nnn(CCC(=O)OC)n2)cc1 | n | n | 48 | n | n | n
CCOCCCNC(=S)NCCNc1nc2c(C)cccc2cc1C#N | n | n | n | n | n | n
Cc1ccc(CN2CCN(C3CCOCC3)CC2CCO)cc1 (stereo not drawn) | n | n | n | n | 62 | n
Cc1cccc(NC(=S)NN(Cc2ccccc2)c2ccccc2)c1C | x | n | x | n | 56 | n
CCNc1nc(OC)nc(N2CCC(Cc3ccccc3)CC2)n1 | n | n | n | n | n | n
CCOC(=O)N1CCN(C(=O)c2ccc3c(=O)n(CCc4ccccc4)c(=O)[nH]c3c2)CC1 | n | n | n | n | n | n
CCOc1ccc(Cc2n[nH]c(=S)n2Cc2ccccc2)cc1 | n | n | n | n | n | n
